# Source: ChEMBL document CHEMBL1134473, “Synthesis and biological evaluation of pyrrolinic isosteres of rilmenidine. Discovery of cis-/trans-dicyclopropylmethyl-(4,5-dimethyl-4,5-dihydro-3H-pyrrol-2-yl)-amine (LNP 509), an I1 imidazoline receptor selective ligand with hypotensive activity” (J Med Chem, 2001)
# Test: Displacement of [3H]RX-821002 from alpha-2 adrenergic receptor of calf frontal cortex membranes
# Format: tissue-based, Bos taurus
# Method in brief: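 Calf frontal cortex membranes (0.5 mg protein/mL) incubated 60 min at 25 °C with 0.8 nM [3H]RX821002 plus 0.3 µM 5HT to mask 5HT1A sites, in 50 mM sodium phosphate pH 7.4, drug 10^-9 to 10^-4 M. Nonspecific binding with 10 µM phentolamine. Bound ligand separated by GF/C filtration and counted. Three experiments in triplicate; Ki by Cheng-Prusoff.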
row,Structure (SMILES),Log Ki
1,C1CN=C(NC(C2CC2)C2CC2)C1,> -5
2,C1CCC2N=C(NC(C3CC3)C3CC3)CC2C1 (stereo not drawn),> -5
3,CC1CCC(NC(C2CC2)C2CC2)=N1 (stereo not drawn),> -5
4,CC1CCN=C1NC(C1CC1)C1CC1 (stereo not drawn),> -5
5,CCC1CCC(NC(C2CC2)C2CC2)=N1 (stereo not drawn),> -5
6,CC1CN=C(NC(C2CC2)C2CC2)C1 (stereo not drawn),> -5
7,CC1CC(NC(C2CC2)C2CC2)=NC1C (mixture of isomers),> -5
8,C1COC(NC(C2CC2)C2CC2)=N1 [RILMENIDINE],-7.25
